In article PMC2931272 (Antiviral chemistry & chemotherapy, 2009):
Each block holds one compound with its values, some of them ahead of it.

How the values were obtained:
[1] = Visual cytotoxicity in uninfected HFF's used in plaque reduction assays; type: cell-based; details: human, uninfected human foreskin fibroblasts (HFF)
[2] = Cytotoxicity by neutral red assay in HFF; type: cell-based; details: human, human foreskin fibroblasts (HFF)
[3] = Kinetics of hydrolysis at pH 7.0; type: physicochemical; details: phosphate buffer
[4] = Stability of prodrug / conversion to cyclopropavir in mouse plasma; type: in vitro ADME; details: for First order rate constant of conversion to cyclopropavir (5) / half live of conversion to cyclopropavir (5): 50 μM
How it was run: (§1)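 Blood was drawn by cardiac puncture from anaesthetised male Swiss-Webster mice into EDTA(K3) and iced; plasma was spun 10 min at 1100 × G, 4°C. Blood or plasma was spiked from a DMSO stock to a 50 μM final and held at 0°C (ice water) or 37°C. A no-incubation control was processed straight after spiking. Timed aliquots were frozen (blood first spun 2200 × G, 5 min, 4°C). Prodrug and parent were measured by HPLC, UV.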

[5] = Stability of prodrug / conversion to cyclopropavir in mouse whole blood; type: in vitro ADME; details: for First order rate constant of conversion to cyclopropavir (5) / half live of conversion to cyclopropavir (5): 50 μM
How it was run: as §1

[6] = Pharmacokinetics after IV bolus dosing of prodrug; type: in vivo; details: mice, IV 24.6 mg/kg prodrug
[7] = pH 7.08, 37 °C; cited from earlier work
[8] = analyte prodrug (6), two compartments model

half-life at 2.25 mM [3]: 22.5 h
First order rate constant of conversion to cyclopropavir (5) ([4]; 0°C): 0.0010 min.^−1
half live of conversion to cyclopropavir (5) ([4]; 0°C): 727 min
First order rate constant of conversion to cyclopropavir (5) ([4]; 37°C): 0.0172 min.^−1
half live of conversion to cyclopropavir (5) ([4]; 37°C): 40.4 min
conversion of valcyclopropavir (6) to cyclopropavir (5), no incubation ([4]; processed immediately after spiking): 3.7%
half-life at 50 μM ([5]; male, Swiss-Webster, mouse, whole blood): 22 h
First order rate constant of conversion to cyclopropavir (5) ([5]; mouse whole blood, 0°C): 0.0005 min.^−1
half live of conversion to cyclopropavir (5) ([5]; mouse whole blood, 0°C): 1310 min
First order rate constant of conversion to cyclopropavir (5) ([5]; mouse whole blood, 37°C): 0.0087 min.^−1
half live of conversion to cyclopropavir (5) ([5]; mouse whole blood, 37°C): 80 min
conversion of valcyclopropavir (6) to cyclopropavir (5), no incubation ([5]; mouse whole blood, processed immediately after spiking): 9.0%
Rate constant of distribution phase, α [6, 8]: 0.25 min.^−1
Rate constant of elimination phase, β [6, 8]: 0.00263 min.^−1
Volume of main compartment, V [6, 8]: 0.0753 L/kg
AUC ([6]; male, Swiss-Webster, mouse, plasma, iv, 24.6 mg/kg, Area under the curve, AUC, analyte prodrug (6), single compartment first order elimination model): 1.02 µg·h/mL
clearance ([6]; male, Swiss-Webster, mouse, plasma, iv, 24.6 mg/kg, Clearance (Cl), analyte prodrug (6), single compartment first order elimination model): 402 mL/min
half-life ([6]; male, Swiss-Webster, mouse, plasma, iv, 24.6 mg/kg, Half-life, T1/2, analyte prodrug (6), single compartment first order elimination model): 2.68 h
SMILES: CC(C)[C@H](N)C(=O)OCC1(CO)C/C1=C/n1cnc2c(=O)[nH]c(N)nc21.Cl (mixture of isomers) [Valcyclopropavir (6), (Z)-9-{[2-Hydroxymethyl-2-(L-valyloxymethyl)cyclopropylidene]methyl}guanine Hydrochloride]
CC50 [1]: > 100 µM
CC50 [2]: > 300 µM

SMILES: Nc1nc2c(ncn2/C=C2/CC2(CO)CO)c(=O)[nH]1 [Cyclopropavir (5)]
CC50 [1]: > 100 µM
CC50 [2]: > 380 µM

SMILES: Nc1nc(O)c2ncn(COC(CO)CO)c2n1 [Ganciclovir, reference compound]
CC50 [1]: > 100 µM
CC50 [2]: > 100 µM

SMILES: CC(C)[C@H](N)C(=O)OCC(CO)OCn1cnc2c(=O)nc(N)[nH]c21 (stereo partly shown) [valganciclovir (2)]
half-life of hydrolysis [7]: 11 h
